From ChEMBL document CHEMBL1144505, “Synthesis, analytical behaviour and biological evaluation of new 4-substituted pyrrolo[1,2-a]quinoxalines as antileishmanial agents” (Bioorg Med Chem, 2007) come the findings set out here.

One data set has as its system Leishmania infantum. The data set can be described thus: Antileishmanial activity against Leishmania infantum clone MCAN/GR/82/LEM497 promastigotes by MTT assay after 1 to 2 days. Format: functional, organism-based. The method, boiled down:
(§1)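 Promastigotes harvested at stationary growth phase (10⁶/ml), washed and incubated with compounds in culture medium. Viability was read by MTT reduction to formazan, with detergent lysis and absorbance at 570 nm; in some experiments parasites were instead counted under microscope. […] Values are means of three independent experiments.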

In another data set the test system is Leishmania amazonensis. The data set can be described thus: Antileishmanial activity against Leishmania amazonensis MHOM/BR/1987/BA promastigotes by MTT assay after 1 to 2 days. The data set is classed as functional, organism-based. Summed up:
as §1

Data set [1] is described as follows: Selectivity index, ratio of IC50 for phytohemagglutininin-activated-PBMC to IC50 for Leishmania amazonensis MHOM/BR/1987/BA promastigotes. The data set is classed as functional. The method, boiled down:
(§2)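 Selectivity index is the IC50 on PHA-activated PBMC divided by the IC50 against the L. amazonensis or L. infantum promastigotes.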

The nature of data set [2]: Selectivity index, ratio of IC50 for phytohemagglutininin-activated-PBMC to IC50 for Leishmania infantum clone MCAN/GR/82/LEM497 promastigotes. The data set is classed as functional. Summed up: as §2
Data set [3] deals with PBMC. Description: Cytotoxicity against human PBMC by MTT assay after 3 to 4 days. The data set is classed as cell-based. The method, boiled down: (§3)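 Freshly isolated PBMC from healthy volunteers were prepared on a Ficoll gradient and cultured in medium alone or stimulated with PHA (5 µg/ml). Compounds were added, and after 3–4 days cells were harvested, washed and counted by trypan blue exclusion; in some experiments MTT was used instead. IC50 was obtained by linear regression, and the maximum tolerated concentration was also assessed.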
(In general: Tetrazolium dyes change colour on reduction, which living cells bring about.)

Data set [4] can be described thus: Partition coefficient, log D at pH 7.4. To be noted: octanol/water.
Data set [5] concerns PBMC. Description: Cytotoxicity against human phytohemagglutininin-activated-PBMC by MTT assay after 3 to 4 days. The data set is classed as cell-based. Summed up: as §3

As a reminder, the IC50 is the concentration at which inhibition is half-maximal. Low readings indicate higher potency, high ones lower potency. In general, logD refers to the decadic logarithm of the distribution of all forms, ionised or not, between an organic phase and buffer at a given pH.

Turning to `CCCCC#Cc1nc2ccccc2n2cccc12`, the IC50 in the data set with Leishmania infantum worked out at 25 µM; in the data set with Leishmania amazonensis, 18 µM; in the data set on PBMC [3] it was 50 µM; with PBMC [5] it was 25 µM. The figures for the “Ratio IC50” value in data set [1] and in data set [2] were 1.4 and 1, respectively. Moreover, in data set [4], the logD is 4.36.
As to `CCCc1nc2cc(OC)ccc2n2cccc12`, the IC50 with Leishmania infantum was over 50 µM; in the data set with Leishmania amazonensis it was over 50 µM; with PBMC [3], over 100 µM; in the data set with PBMC [5] it was 90 µM. Also, the logD in data set [4] came out at 3.4.
Turning to `CCCCCc1nc2cc(OC)ccc2n2cccc12`, the half-maximal inhibitory concentration (IC50) in the data set on Leishmania infantum is over 50 µM; with Leishmania amazonensis it was over 50 µM; in the data set on PBMC [3], 66 µM; in the data set with PBMC [5] it was 45 µM. Also, the “Ratio IC50” value in data set [1] and in data set [2] was under 1 throughout. The molecule also displayed a logD in data set [4] of 4.38.
As to `CCC/C=C/c1nc2ccccc2n2cccc12`, the IC50 is 7 µM in the data set with Leishmania infantum, 5 µM with Leishmania amazonensis, 70 µM in the data set on PBMC [3] and 52 µM in the data set with PBMC [5]. Besides, the “Ratio IC50” value stood at 10.4 in data set [1] and 7.4 in data set [2]. In data set [4], the logD is 4.44.
Consider `COc1ccc(CCc2nc3ccccc3n3cccc23)cc1OC`, for which the IC50 with Leishmania infantum was over 50 µM; in the data set with Leishmania amazonensis it was 30 µM; in the data set with PBMC [3], over 100 µM; in the data set with PBMC [5], over 100 µM. Also, the “Ratio IC50” value in data set [1] was over 3.3. The logD in data set [4] came to 2.97.
As to `COc1ccc2c(c1)nc(/C=C/c1ccccc1)c1cccn12`, the IC50 is 5 µM with Leishmania infantum, 36 µM in the data set on Leishmania amazonensis, over 100 µM in the data set on PBMC [3] and over 100 µM with PBMC [5].
In the case of `CCCc1nc2ccccc2n2cccc12`, the IC50 is over 50 µM in the data set on Leishmania infantum, over 50 µM in the data set with Leishmania amazonensis, over 100 µM with PBMC [3] and 100 µM with PBMC [5]. This molecule also came in with a logD in data set [4] of 3.35.
Consider `C1=C(c2nc3ccccc3n3cccc23)CCCC1`, for which the IC50 in the data set on Leishmania infantum was over 50 µM; in the data set with Leishmania amazonensis it was over 50 µM; in the data set on PBMC [3], over 100 µM; in the data set on PBMC [5], over 100 µM. The same molecule returned a logD in data set [4] of 4.12.
In the case of `C/C=C\c1nc2ccccc2n2cccc12`, the IC50 in the data set with Leishmania infantum was found to be 0.8 µM; in the data set with Leishmania amazonensis, 4 µM; in the data set on PBMC [3], 8 µM; with PBMC [5], 6 µM. Besides, the “Ratio IC50” value is reported as 1.5 in data set [1] and 7.5 in data set [2]. Moreover, the logD in data set [4] was 3.3.
As to `C(=C\c1nc2ccccc2n2cccc12)/c1ccccc1`, the IC50 in the data set with Leishmania infantum is over 50 µM; in the data set with Leishmania amazonensis, 35 µM; in the data set with PBMC [3], over 100 µM; in the data set with PBMC [5], over 100 µM. Further, the “Ratio IC50” value in data set [1] was over 2.9. Further, the logD in data set [4] worked out at 4.84.
As for `C/C=C/c1nc2cc(OC)ccc2n2cccc12`, the IC50 is 2 µM in the data set on Leishmania infantum, 7 µM in the data set on Leishmania amazonensis, 5 µM in the data set on PBMC [3] and 5 µM in the data set on PBMC [5]. The “Ratio IC50” value is listed as 0.7 in data set [1] and 2.5 in data set [2]. For the same molecule, in data set [4], the logD was 3.47.
In the case of `C/C=C/c1nc2ccc(OC)cc2n2cccc12`, the IC50 with Leishmania infantum was 0.5 µM; with Leishmania amazonensis, 1 µM; with PBMC [3] it was 7 µM; with PBMC [5], 5 µM. In addition, the “Ratio IC50” value stood at 5 in data set [1] and 10 in data set [2]. This molecule registered a logD in data set [4] of 3.48.
Consider `CCCCCc1nc2ccccc2n2cccc12`, for which the IC50 with Leishmania infantum was over 50 µM; with Leishmania amazonensis, over 50 µM; with PBMC [3], over 100 µM; in the data set on PBMC [5], 30 µM. For the same molecule, the “Ratio IC50” value in data set [1] and in data set [2] was under 1 each time. In data set [4], the logD came out at 4.04.
As for `CCC/C=C/c1nc2cc(OC)ccc2n2cccc12`, the IC50 was 1 µM with Leishmania infantum, 6 µM in the data set with Leishmania amazonensis, 60 µM in the data set with PBMC [3] and 40 µM in the data set on PBMC [5]. The “Ratio IC50” value in data set [1] was found to be 6.7; in data set [2] it was 40. Further, the logD in data set [4] came to 4.52.
In the case of `C=Cc1nc2ccccc2n2cccc12`, the IC50 with Leishmania infantum was 0.5 µM; with Leishmania amazonensis, 3 µM; in the data set with PBMC [3] it was 3 µM; in the data set with PBMC [5] it was 1 µM. The “Ratio IC50” value turned out to be 0.3 in data set [1] and 2 in data set [2]. This molecule also showed a logD in data set [4] of 3.08.
Turning to `C/C=C/c1nc2ccccc2n2cccc12`, the IC50 in the data set with Leishmania infantum amounted to 0.7 µM; with Leishmania amazonensis, 0.5 µM; in the data set with PBMC [3], 6 µM; in the data set with PBMC [5], 5 µM. Also, the entries for the “Ratio IC50” value in data set [1] and in data set [2] were 10 and 7.1, respectively. This molecule yielded a pH-dependent lipophilicity (logD) in data set [4] of 3.44.
With `c1ccc(-c2nc3ccccc3n3cccc23)cc1`, the IC50 in the data set on Leishmania infantum is over 50 µM; in the data set with Leishmania amazonensis, over 50 µM; in the data set on PBMC [3], over 100 µM; in the data set with PBMC [5] it was over 100 µM. Moreover, in data set [4], the logD was 3.6.
Take `c1ccc2c(c1)nc(CCc1ccc3c(c1)OCO3)c1cccn12`: the IC50 in the data set on Leishmania infantum was over 50 µM; in the data set on Leishmania amazonensis, 7 µM; in the data set with PBMC [3], over 100 µM; in the data set on PBMC [5] it was 65 µM. For the same molecule, in data set [1], the “Ratio IC50” value was determined as 9.3. Also, the logD in data set [4] was 3.84.
Consider `CCCCC#Cc1nc2cc(OC)ccc2n2cccc12`, for which the IC50 with Leishmania infantum amounted to 7 µM; in the data set on Leishmania amazonensis, 3 µM; with PBMC [3], 6 µM; in the data set with PBMC [5] it was 5 µM. Besides, the “Ratio IC50” value is 1.7 in data set [1] and 0.7 in data set [2]. Further, in data set [4], the logD is 4.35.
For the molecule `CCC/C=C/c1nc2ccc(OC)cc2n2cccc12`, the IC50 came out at 2.5 µM with Leishmania infantum, 4 µM in the data set on Leishmania amazonensis, 55 µM with PBMC [3] and 30 µM in the data set with PBMC [5]. Moreover, the “Ratio IC50” value is on record as 7.5 in data set [1] and 12 in data set [2]. In data set [4], this molecule displayed a logD of 4.3.
In the case of `C[C@H]1O[C@H]1c1nc2ccccc2n2cccc12` (relative stereo), the IC50 with Leishmania infantum is over 50 µM; in the data set with Leishmania amazonensis, over 50 µM; with PBMC [3] it was over 100 µM; in the data set with PBMC [5] it was over 100 µM. This molecule returned a logD in data set [4] of 2.55.
As to `C[C@@H]1O[C@H]1c1nc2ccccc2n2cccc12` (relative stereo), the IC50 is over 50 µM in the data set on Leishmania infantum, over 50 µM with Leishmania amazonensis, over 100 µM in the data set on PBMC [3] and over 100 µM in the data set with PBMC [5]. The logD in data set [4] is 2.61.
As for `C[C@@H]1[C@H](O)[C@@H](C)/C=C/C=C/C=C/C=C/C=C/C=C/C=C/[C@H](O[C@@H]2O[C@H](C)[C@@H](O)[C@H](N)[C@@H]2O)C[C@@H]2O[C@](O)(C[C@@H](O)C[C@@H](O)[C@H](O)CC[C@@H](O)C[C@@H](O)CC(=O)O[C@H]1C)C[C@H](O)[C@H]2C(=O)O` [AMPHOTERICIN B], the IC50 in the data set on Leishmania infantum was 0.9 µM; in the data set with Leishmania amazonensis, 1 µM; in the data set on PBMC [3], over 100 µM; in the data set on PBMC [5], 96 µM. In addition, the “Ratio IC50” value worked out at 96 in data set [1] and 106.6 in data set [2].
As to `C/C=C/c1ccc2ccccc2n1` [CHIMANINE B], the IC50 in the data set on Leishmania infantum was 7 µM; in the data set with Leishmania amazonensis it was 5 µM; in the data set on PBMC [3] it was 43 µM; in the data set on PBMC [5], 42 µM. In addition, the “Ratio IC50” value in data set [1] amounted to 8.4; in data set [2] it was 6. In data set [4], this molecule returned a logD of 2.23.
